GASC1 inh – KDM4C (human) demethylase inhibition | Q9H3R0 | GST-KDM4C 2-372, H3K9me3 peptide, LANCE TR-FRET | inhibition, % at 12.5 µM | actives 0.15% (n = 96,000);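 active = mean replicate inhibition above about 25%, with at least 55% of replicates also reaching it, limit read from the data, passing the limit was not always enough; inconclusive = only one of those two conditions met; inactive = neither condition met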
Target sequence (Q9H3R0 2-372 limits assumed): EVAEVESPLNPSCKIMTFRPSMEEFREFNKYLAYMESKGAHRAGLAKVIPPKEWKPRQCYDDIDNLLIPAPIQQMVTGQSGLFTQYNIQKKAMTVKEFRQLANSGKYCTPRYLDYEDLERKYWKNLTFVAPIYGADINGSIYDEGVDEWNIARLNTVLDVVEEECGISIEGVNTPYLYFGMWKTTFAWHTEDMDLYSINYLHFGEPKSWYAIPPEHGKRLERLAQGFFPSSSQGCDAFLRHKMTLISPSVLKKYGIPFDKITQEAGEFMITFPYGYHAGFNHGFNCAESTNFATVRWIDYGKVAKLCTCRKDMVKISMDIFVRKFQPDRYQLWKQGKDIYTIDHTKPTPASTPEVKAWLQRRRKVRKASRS
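System: N-terminal GST-fused human GASC-1 (KDM4C) fragment, residues 2-372; amount: enzyme final amount 10 nM; incubation: reaction 30 min RT, detection step 1 h RT; medium: HEPES buffer, pH 7.5, plus ascorbate; technique: LANCE TR-FRET, Eu antibody, ULight-streptavidin, EDTA, ex 340 nm, em 618/671 nm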
IDH1 R132H inh – blocks human IDH1 R132H reductase activity; diaphorase/resazurin fluorescence, 60 min; inhibition, % at 10 µM; actives 0.18% (n = 70,000); O75874; in the data active = inhibition above about 34%; inconclusive = no clear call, values can overlap the other calls; inactive = below about 11%;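 also: 0% = DMSO and 100% = no enzyme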
Pf Dd2 growth – inhibitors of Plasmodium falciparum Dd2 growth; P. falciparum Dd2 growth, SYBR Green, 72 h; stronger effect = lower value; activity change, % at 10 µM; actives 2.3% (n = 94,000); AID 1159554; in the data active = activity change below about -80%; inconclusive = no clear call, values can overlap the other calls
T cruzi growth-1 – inhibitors of T. cruzi proliferation; actives 5.9% (n = 77,000); inhibition, % at 8.34 µM; T. cruzi beta-gal in NIH3T3, GalScreen luminescence, 90 h; AID 624255;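 active = mean inhibition above about 93%, with at least 55% of replicates each passing it, limit read from the data, passing the limit was not always enough; inconclusive = only one of those two conditions holds; inactive = neither condition holds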
T cruzi growth-2 – blocks T. cruzi growth in NIH3T3 host cells; shares compounds with T cruzi growth-1; T. cruzi beta-gal in NIH3T3, GalScreen luminescence, 90 h; inhibition, % at 8.35 µM; actives 72% (n = 5,600); AID 651739;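 active = mean replicate inhibition above about 95% and at least 55% of replicates individually reaching it, limit read from the data; inconclusive = only one of the two criteria is met; inactive = neither criterion is met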
T cruzi growth-3 – inhibitors of T. cruzi proliferation; shares compounds with T cruzi growth-1; T. cruzi beta-gal in NIH3T3, GalScreen luminescence, 90 h; inhibition, % at 2.09 µM; actives 21% (n = 5,600); AID 651740;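 active = mean inhibition above about 95%, with at least 55% of replicates also reaching it, limit read from the data; inconclusive = meets just one of the two conditions; inactive = meets neither condition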;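 also: plate controls were neutral control median for no effect and positive control median for full effect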
NIH3T3 tox – cytotoxicity in mouse NIH/3T3 fibroblasts; shares compounds with T cruzi growth-1; NIH/3T3 viability, CellTiter-Glo ATP luminescence, 90 h; cytotoxicity (signal decrease), % at 8.35 µM; actives 14% (n = 5,600); AID 651742;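 active = mean signal decrease across replicates above about 35% based on untreated-well scatter, with enough replicates individually passing, limit read from the data; inconclusive = no rule stated though some were filed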;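 also: 0% = median of neutral control wells and 100% = median of positive control wells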
3T3 cytotox 2 – cytotoxicity in mouse NIH/3T3 fibroblasts; inhibition, % at 24.9 µM; AID 651744; actives 56% (n = 5,600); shares compounds with T cruzi growth-1; NIH/3T3 viability, CellTiter-Glo ATP luminescence, 90 h;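 active = mean loss of cell viability signal at or above a set limit, and enough replicates individually reaching it; inconclusive = meets only the mean limit or only the replicate share; inactive = meets neither condition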;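 also: 0% = median of neutral control wells and 100% = median of positive control wells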
Starred values were filed as active, the others as inactive; ? = inconclusive; · = no result shown. This is a sample that favours compounds with a hit; in the whole collection about 5.8% have one here.

SMILES	GASC1 inh	IDH1 R132H inh	Pf Dd2 growth	T cruzi growth-1	T cruzi growth-2	T cruzi growth-3	NIH3T3 tox	3T3 cytotox 2
C[C@@H]1CN([C@H](C)CO)C(=O)c2cccc(NS(=O)(=O)c3ccccc3)c2O[C@@H]1CN(C)Cc1ccc(-c2ccccc2)cc1	-1	·	-4	64	·	·	·	·
CCCC#Cc1ccc2c(c1)O[C@@H](CN(C)C(=O)CC1CC1)[C@H](C)CN([C@@H](C)CO)S2(=O)=O	-2	0	-53	?	106*	56	10	49*
C[C@@H]1CN([C@H](C)CO)S(=O)(=O)c2ccc(C#Cc3ccccn3)cc2O[C@H]1CN(C)Cc1ccc(F)cc1	-12	0	-29	127*	104*	91	29	93*
O=C(NCCCN1CCCC1=O)c1cc(-c2ccncc2)nc2ccc(Br)cc12	·	0	·	·	·	·	·	·
C[C@@H]1CCCCO[C@H](CN(C)S(=O)(=O)c2ccc(Cl)cc2)[C@H](C)CN([C@H](C)CO)C(=O)c2cc(NS(=O)(=O)c3cccs3)ccc2O1	-2	·	·	112*	106*	96*	4	-29
CC(C)C#Cc1ccc2c(c1)O[C@H](CN(C)C(=O)c1cccc(F)c1)[C@@H](C)CN([C@H](C)CO)S2(=O)=O	0	-3	-60	?	106*	71	13	?
C[C@H]1CN([C@@H](C)CO)S(=O)(=O)c2ccc(C#CC3CCCC3)cc2O[C@H]1CN(C)S(C)(=O)=O	-3	-2	0	89	·	·	·	·
COc1ccc(C)cc1S(=O)(=O)N(CC(=O)O)c1cc(C)cc(C)c1	·	0	·	·	·	·	·	·
C[C@H](CO)N1C[C@H](C)[C@@H](CN(C)Cc2ccccc2)OCCCC[C@H](C)Oc2ccc(NC(=O)c3ccncc3)cc2C1=O	-1	·	15	74	·	·	·	·
COc1ccc2[nH]c3c(OC)ncnc3c2c1	·	-2	·	·	·	·	·	·
CN(C)CC#Cc1ccc([C@@H]2[C@H](CO)N3CCCCN(S(=O)(=O)c4ccccc4F)C[C@@H]23)cc1	3	·	-48	103*	110*	8	13	76*
C[C@@H]1CN([C@@H](C)CO)S(=O)(=O)c2ccc(-c3ccccc3)cc2O[C@H]1CN(C)S(=O)(=O)c1ccccc1F	-1	0	-84*	124*	99*	105*	56*	66*
C[C@@H]1CN([C@H](C)CO)C(=O)c2cccc(NC(=O)c3ccncc3)c2O[C@H]1CN(C)Cc1ccc2c(c1)OCO2	-2	3	-7	98*	91	74	23	25
C[C@H]1CN([C@@H](C)CO)C(=O)c2cc(C3=CCCC3)cnc2O[C@H]1CN(C)C(=O)Nc1ccc(C(F)(F)F)cc1	2	·	-35	52	·	·	·	·
O=C(Cc1ccccc1)N1CC[C@H]2[C@H](CO)Nc3ccc(C#Cc4ccccc4)cc3[C@H]21	-3	·	-30	119*	105*	57	14	75*
O=C(Nc1ccccc1F)N1CCCCN2[C@H](CO)[C@@H](c3ccc(/C=C/c4ccccc4)cc3)[C@@H]2C1	-2	·	-9	112*	98*	101*	12	105*
C[C@H]1CN([C@@H](C)CO)S(=O)(=O)c2ccc(C#CC3CCCCC3)cc2O[C@H]1CN(C)C(=O)Cc1ccncc1	-1	·	-18	42	·	·	·	·
C[C@H](NC(=O)[C@@H]1N[C@@H]2c3ccc(C4=CCCC4)c(=O)n3C[C@@H]2[C@H]1CO)c1ccccc1	0	·	·	97*	40	-37	1	-10
C[C@@H]1CN([C@@H](C)CO)C(=O)c2cc(C3=CCCCC3)cnc2O[C@H]1CN(C)Cc1cccc(F)c1	-3	-1	-15	115*	105*	26	14	105*
Cc1cccc(C)c1OCC(=O)Nc1cccnc1	·	0	·	·	·	·	·	·
N#C[C@H]1[C@@H](c2ccc(C#CC3CC3)cc2)[C@@H](CO)N1S(=O)(=O)c1ccccc1	5	·	-13	96*	107*	63	-7	36*
Cc1cc(Cl)c(S(=O)(=O)Nc2ccc(F)cc2)cc1OCC(N)=O	·	0	·	·	·	·	·	·
C[C@H]1CN([C@@H](C)CO)C(=O)Cc2cc(NS(=O)(=O)c3ccc(F)cc3)ccc2O[C@H]1CN(C)Cc1ccccc1	0	-2	-42	100*	99*	24	-8	28
COc1ccc(CN(C)C[C@H]2OCCCC[C@@H](C)Oc3ccc(NS(=O)(=O)c4ccc(Cl)cc4)cc3C(=O)N([C@@H](C)CO)C[C@@H]2C)cc1	4	·	-72	30	·	·	·	·
CN(C)CC(=O)N1[C@H](C#N)[C@H](c2ccc(C#CC3CCCC3)cc2)[C@H]1CO	3	·	-30	99*	96*	66	-9	106*
SMILES	GASC1 inh	IDH1 R132H inh	Pf Dd2 growth	T cruzi growth-1	T cruzi growth-2	T cruzi growth-3	NIH3T3 tox	3T3 cytotox 2
COc1ccccc1C#Cc1ccc([C@H]2[C@@H](C#N)N(C(=O)C3CC3)[C@@H]2CO)cc1	0	·	-42	97*	101*	107*	30	50*
O=C(Nc1ccc(I)cc1C(=O)NCCN1CCOCC1)c1ccco1	·	0	·	·	·	·	·	·
COc1ccc(-c2ccc([C@H]3[C@@H](CO)N4C(=O)CN(C(=O)NC(C)C)C[C@H]34)cc2)cc1	1	·	-46	·	·	·	·	·
CN1c2ccc(-c3cccc(C#N)c3)cc2[C@H]2[C@H](CCN2S(=O)(=O)c2ccc(F)cc2)[C@@H]1CO	-1	·	9	96*	102*	48	18	13
Cc1cccc(S(=O)(=O)N2CCCCN3[C@H](C2)[C@H](c2ccc(C#CC4CC4)cc2)[C@@H]3CO)c1	0	·	-16	108*	109*	98*	13	65*
COC(=O)c1ccc(NC(=O)CSc2nnc(-c3cccs3)n2-c2ccc(OC)cc2)cc1	·	1	·	·	·	·	·	·
Cc1cccc(S(=O)(=O)N2CCCCN3[C@H](CO)[C@H](c4ccc(-c5ccccc5)cc4)[C@@H]3C2)c1	·	·	10	116*	98*	80	-10	51*
CC(=O)c1ccc(NC(=O)CN(C)S(=O)(=O)c2ccc(Br)cc2)cc1	·	0	·	·	·	·	·	·
C[C@@H]1CCCCO[C@@H](CN(C)C(=O)Nc2ccc(F)cc2)[C@@H](C)CN([C@H](C)CO)C(=O)c2cc(NC(=O)Nc3ccc(C(F)(F)F)cc3)ccc2O1	-1	·	13	91	·	·	·	·
O=C(c1ccc2nsnc2c1)N(Cc1ccccn1)Cc1ccccn1	·	0	·	·	·	·	·	·
Cc1ccc(NC(=O)CC(N)C(=O)O)cc1 (stereo unspecified)	·	0	·	·	·	·	·	·
